For data set [1], the target named is T1, Nuclear receptor subfamily 1 group I member 3 (Mus musculus, UniProt O35627).
T1 sequence (O35627 whole entry): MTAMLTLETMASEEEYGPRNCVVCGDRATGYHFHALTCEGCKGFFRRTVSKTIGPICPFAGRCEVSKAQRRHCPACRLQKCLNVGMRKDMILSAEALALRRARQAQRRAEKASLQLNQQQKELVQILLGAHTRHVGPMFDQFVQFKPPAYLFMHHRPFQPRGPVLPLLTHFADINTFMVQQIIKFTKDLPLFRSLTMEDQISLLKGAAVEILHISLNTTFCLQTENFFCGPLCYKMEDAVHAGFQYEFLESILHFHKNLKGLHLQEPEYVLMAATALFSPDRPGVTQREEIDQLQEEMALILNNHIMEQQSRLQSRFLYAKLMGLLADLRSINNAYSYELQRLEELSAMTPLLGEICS
In words: Increase in nuclear co-repressor receptor binding to wild type mouse CAR expressed in […] cells at 2 uM by yeast two-hybrid assay. The class given is cell-based. The essentials:
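Yeast two-hybrid: yeast expressing wild-type or mutant mouse CAR LBD plus SRC-1 or NCoR, selected on SD medium lacking Leu and Trp. Pooled colonies treated with DMSO or test chemical for 3.5 h. β-Galactosidase normalized to cell density. SRC-1 reference: wild-type + DMSO = 100. NCoR reference: 10 µM androstenol = 100. Mean ± SD, two independent determinations, each in triplicate.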

For data set [2], the target named is T2, Nuclear receptor subfamily 1 group I member 3 (Mus musculus, UniProt O35627, F171A). Nature of the data set: Activation of mouse CAR F171A mutant expressed in HEK293 cells at 10 uM by mammalian one-hybrid assay. Particulars: hek293, 10 µM; call rule not given here. The format is cell-based.
T2 sequence (O35627 whole entry F171A): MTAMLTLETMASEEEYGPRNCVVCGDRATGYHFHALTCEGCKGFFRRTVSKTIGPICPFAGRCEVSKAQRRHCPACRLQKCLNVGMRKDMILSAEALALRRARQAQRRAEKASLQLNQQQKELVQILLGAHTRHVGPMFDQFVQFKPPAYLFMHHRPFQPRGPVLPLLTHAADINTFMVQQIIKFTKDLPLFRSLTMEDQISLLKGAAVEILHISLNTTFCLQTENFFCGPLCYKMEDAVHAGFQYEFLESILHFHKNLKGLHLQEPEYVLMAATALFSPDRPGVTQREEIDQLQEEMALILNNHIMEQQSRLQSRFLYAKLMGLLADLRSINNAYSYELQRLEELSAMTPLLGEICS
Data set [3] deals with Nuclear receptor subfamily 1 group I member 3 (Mus musculus, UniProt O35627, L212A). Nature of the data set: Activation of mouse CAR L212A mutant expressed in HEK293 cells at 10 uM by mammalian one-hybrid assay. The format is cell-based. Particulars: hek293, 10 µM.
Nuclear receptor subfamily 1 group I member 3 (Mus musculus, UniProt O35627, L212A), sequence (O35627 whole entry L212A): as the sequence (O35627 whole entry F171A) above, with A171F, L212A counted along it
Data set [4] deals with T3, Nuclear receptor subfamily 1 group I member 3 (Mus musculus, UniProt O35627, L253F). Nature of the data set: Decrease in mouse CAR L253F mutant activation expressed in HEK293 cells at 10 uM by mammalian one-hybrid assay. The format is cell-based. To be noted: read-out: Activity. The essentials:
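GAL4-DBD fused to mouse CAR LBD (residues 118-358), wild-type or point mutant, cotransfected with UASx4-tk-luc reporter and pCMVβ into HEK293 cells. Cells were exposed to final 1 µM, 2 µM or 10 µM test chemical, or 0.1% v/v DMSO, for 24 h after transfection. Luciferase was normalized to β-galactosidase and set against empty GAL4 vector (=1.0). Mean ± standard deviation, three independent experiments.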

Data set [5] deals with T4, Nuclear receptor subfamily 1 group I member 3 (Mus musculus, UniProt O35627, N175A). Nature of the data set: Enhancement of steroid receptor co-activator 1 binding to mouse CAR N175A mutant […] at 10 uM by yeast two-hybrid assay. The format is cell-based.
T4 sequence (O35627 whole entry N175A): as the sequence (O35627 whole entry F171A) above, with A171F, N175A counted along it
In data set [6] the target is T5, Nuclear receptor subfamily 1 group I member 3 (Mus musculus, UniProt O35627, S251L). In words: Decrease in nuclear co-repressor receptor binding to mouse CAR S251L mutant […] at 10 uM by yeast two-hybrid assay. The class given is cell-based. Set-up: scale not given: the % may be the effect or the level left.
T5 sequence (O35627 whole entry S251L): as the sequence (O35627 whole entry F171A) above, with A171F, S251L counted along it
Data set [7] deals with T5, Nuclear receptor subfamily 1 group I member 3. In words: Effect on steroid receptor coactivator 1 binding to mouse CAR S251L mutant […] at 10 uM by yeast two-hybrid assay. The format is cell-based. To be noted: read-out: Activity. The method in brief:
(§1)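 Yeast two-hybrid assay. Yeast co-expressing wild-type or mutant mouse CAR LBD and the SRC-1 partner were selected on SD plates lacking leucine and tryptophan. Random colonies were pooled and amplified, then treated with DMSO or test chemical for 3.5 h. β-galactosidase activity was normalized to cell density and set relative to wild-type mCAR + SRC-1 with DMSO (=100). Mean ± standard deviation of two determinations, each in triplicate.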

The target in data set [8] is T6, Nuclear receptor subfamily 1 group I member 3 (Mus musculus, UniProt O35627, I252L). In words: Enhancement of steroid receptor coactivator 1 binding to mouse CAR I252L mutant […] at 10 uM by yeast two-hybrid assay. The class given is cell-based.
T6 sequence (O35627 whole entry I252L): as the sequence (O35627 whole entry F171A) above, with A171F, I252L counted along it
Data set [9] deals with T7, Nuclear receptor subfamily 1 group I member 3 (Mus musculus, UniProt O35627, T350A). In words: Decrease in nuclear co-repressor receptor binding to mouse CAR T350A mutant […] at 10 uM by yeast two-hybrid assay. The format is cell-based. The arrangement: scale not given: the % may be the effect or the level left.
T7 sequence (O35627 whole entry T350A): as the sequence (O35627 whole entry F171A) above, with A171F, T350A counted along it
Data set [10] deals with T8, Nuclear receptor subfamily 1 group I member 3 (Mus musculus, UniProt O35627, L353A). In words: Effect on steroid receptor coactivator 1 binding to mouse CAR L353A mutant […] at 10 uM by yeast two-hybrid assay. Particulars: read-out: Activity. The format is cell-based. The method in brief: as §1
T8 sequence (O35627 whole entry L353A): as the sequence (O35627 whole entry F171A) above, with A171F, L353A counted along it
In data set [11] the target is T1, Nuclear receptor subfamily 1 group I member 3. In words: Enhancement of steroid receptor coactivator 1 binding to wild type mouse CAR expressed in HEK293 cells at 1 uM by yeast two-hybrid assay. To be noted: read-out: FC.
The target is the same in data set [12]. In words: Enhancement of steroid receptor coactivator 1 binding to wild type mouse CAR expressed in HEK293 cells at 2 uM by yeast two-hybrid assay. Particulars: hek293, 2 µM.
For data set [13] the target is unchanged. In words: Enhancement of steroid receptor coactivator 1 binding to wild type mouse CAR expressed in HEK293 cells at 10 uM by yeast two-hybrid assay. To be noted: for fold induction at 10 µM: HEK293, mouse, read-out: FC.
For data set [14], the target named is T6, Nuclear receptor subfamily 1 group I member 3. To be noted: HEK293, mouse, read-out: Activity.
For data set [15], the target named is T2, Nuclear receptor subfamily 1 group I member 3. To be noted: HEK293, mouse.
Data set [16] concerns the target T4, Nuclear receptor subfamily 1 group I member 3. Particulars: HEK293, mouse, read-out: Activity.
In data set [17] the target is Nuclear receptor subfamily 1 group I member 3 (Mus musculus, UniProt O35627, H213A). To be noted: HEK293, mouse.
Nuclear receptor subfamily 1 group I member 3 (Mus musculus, UniProt O35627, H213A), sequence (O35627 whole entry H213A): as the sequence (O35627 whole entry F171A) above, with A171F, H213A counted along it
For data set [18], the target named is T3, Nuclear receptor subfamily 1 group I member 3. Particulars: HEK293, mouse.
Data set [19] has as its target T7, Nuclear receptor subfamily 1 group I member 3. To be noted: HEK293, mouse.
Data set [20] concerns the target Nuclear receptor subfamily 1 group I member 3 (Mus musculus, UniProt O35627, T350M). Particulars: HEK293, mouse.
Data set [21] addresses T1, Nuclear receptor subfamily 1 group I member 3. Nature of the data set: Activation of wild type mouse CAR expressed in HEK293 cells at 10 uM by mammalian one-hybrid transactivation assay. Particulars: hek293, 10 µM.
Data set [22] concerns the target T8, Nuclear receptor subfamily 1 group I member 3. Nature of the data set: Decrease in nuclear co-repressor receptor binding to mouse CAR L353A mutant […] at 10 uM by yeast two-hybrid assay. To be noted: read-out: Activity. The class given is cell-based. The essentials: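 Yeast expressing wild-type or mutant mouse CAR LBD plus NCoR, selected on SD plates lacking leucine and tryptophan. Pooled colonies treated with DMSO or compound for 3.5 h. β-Galactosidase activity normalized to cell density. Reference is 10 µM androstenol (=100). Mean ± SD of two independent determinations, each in triplicate.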

Molecules are shown by their SMILES.

T3 sequence (O35627 whole entry L253F, the tested form may be a part): as the sequence (O35627 whole entry F171A) above, with A171F, L253F counted along it
Nuclear receptor subfamily 1 group I member 3 (Mus musculus, UniProt O35627, T350M), sequence (O35627 whole entry T350M): as the sequence (O35627 whole entry F171A) above, with A171F, T350M counted along it

As for `COc1ccc(C(=O)CCCc2ccccc2)cc1`, the entries for the “fold change (FC)” value in data set [1] and in [21] were 4 and 1.4, respectively. For the same compound, the Activity in [2] was above 100%; in data set [3], 50%; in data set [5], “>= 50%”; in [6] it was “>= 50%”; in data set [8] it was above 150%; in data set [9], “>= 50%”. In addition, the results for the inhibition at 10 µM in [4], in data set [14] and in data set [16] were below 50%, 50% and at least 50%, respectively. For the same compound, the activity at 10 µM in data set [7], in data set [10], in [15], in data set [17], in [18] and in data set [19] was below 50% each time. Further, the activity at 10 µM in [20] was below 50%. The fold induction at 1 µM in data set [11] was 2.5. Further, in data set [12], the FC was found to be 2.5. Also, the fold induction at 10 µM in data set [13] worked out at 2.5.

`COc1ccccc1CC(CC(=O)Cc1ccccc1)OC` (stereo not given): the figures for the “fold change (FC)” value in [1] and in [21] were 4 and 2, respectively. The Activity is above 100% in [2]; below 50% in [3]; above 150% in data set [5]; “>= 50%” in [6]; “>= 50%” in data set [8]; “>= 50%” in [9]. In addition, the inhibition at 10 µM in data set [4] was below 50%; in data set [22] it was at least 50%; in data set [14] it was below 50%; in data set [16], at least 50%. In addition, the activity at 10 µM in data set [7], in data set [10], in data set [15], in [17], in [18] and in data set [19] was below 50% throughout. The fold induction at 1 µM in data set [11] came out at 2.5. For the same compound, the FC in data set [12] came to 2.5. In addition, in data set [13], the fold induction at 10 µM was 2.5.

As to `Clc1cnc(Oc2ccc(Oc3ncc(Cl)cc3Cl)cc2)c(Cl)c1`, in data set [11], the fold induction at 1 µM was 2.5. Also, the FC in data set [12] was found to be 2.5. In [13], the fold induction at 10 µM stood at 2.5.

As to `C[C@]12CC[C@@H](O)C[C@@H]1CC[C@@H]1[C@@H]2CC[C@]2(C)C=CC[C@@H]12` [ANDROSTENOL], the inhibition at 10 µM in data set [4] is below 50%; in data set [22] it was at least 50%; in data set [14] it was below 50%; in [16], at least 50%. In addition, the Activity in data set [5] is recorded as above 150%; in data set [6] it was “>= 50%”; in [8] it was above 150%; in [9], “>= 50%”; in data set [13] (mouse, hek293, 10 µM), “Not Active”. The activity at 10 µM in data set [7], in data set [10], in [15], in [17], in [18] and in [19] was below 50% throughout. In data set [20], the activity at 10 µM is below 50%.

Take `Clc1ccccc1C(c1ccccc1)(c1ccccc1)n1ccnc1` [CLOTRIMAZOLE]: the “fold change (FC)” value in [1] is listed as 4. In addition, the fold induction at 1 µM in data set [11] was 2.5. In data set [12], the FC is on record as 2.5. Further, the fold induction at 10 µM in data set [13] stood at 2.5.

With `COc1ccc(C(c2ccc(OC)cc2)C(Cl)(Cl)Cl)cc1` [METHOXYCHLOR], the results for the “fold change (FC)” value in data set [1] and in data set [21] were 4 and 1.4, respectively. Moreover, the Activity is below 50% in data set [2]; 50% in [3]; “>= 50%” in [6]; “>= 50%” in data set [8]; “>= 50%” in data set [9]. In addition, the activity at 10 µM in data set [7], in data set [10], in data set [15], in [17], in data set [18] and in data set [19] was below 50% each time. In data set [20], this compound had an activity at 10 µM below 50%. The inhibition at 10 µM is at least 50% in data set [22], 50% in [14] and at least 50% in [16]. In addition, the fold induction at 1 µM in data set [11] is 2.5. In addition, the FC in [12] came to 2.5. In addition, the fold induction at 10 µM in data set [13] was found to be 2.5.

Source of the values: ChEMBL document CHEMBL1152300, “Ligand specificity of constitutive androstane receptor as probed by induced-fit docking and mutagenesis” (J Med Chem, 2008).
